One molecule from ChEMBL document CHEMBL4613249, “Serendipitous Discovery of Leucine and Methionine Depletion Agents during the Search for Polyamine Transport Inhibitors” (J Med Chem, 2020) can be followed below.

SMILES strings stand for the structures. Calls of active or inactive are those of the source.

The target of data set [1] is Large neutral amino acids transporter small subunit 1 (Homo sapiens) (UniProt Q01650). The data set is described as follows: Inhibition of LAT1-mediated amino acid transport in human L3.6PL cells assessed as reduction in intracellular methionine level measured after 72 hrs by LCMS analysis. The class given is cell-based. In short, it runs like this:
(§1)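 L3.6pl cells (50,000 cells/mL, 10 mL, 1 mM aminoguanidine) were seeded in poly-lysine-treated 9 cm dishes and incubated overnight at 37°C. They were then dosed with compound at 2, 5 or 7 μM from PBS stocks (2, 5, 7 mM) and incubated 72 h. Runs were done in triplicate, with amino acid levels per mg protein.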

For data set [2], the system named is L3.6pl. As to the kind of experiment: Effect on polyamine level in human L3.6PL cells assessed as glutamic acid level per mg protein in supernatant at 5 uM measured after 72 hrs in presence of amine oxidase suppressor aminoguanidine by LCMS analysis (reference value: 23412 +/- 3983 pmol/mg).
The test system of data set [3] is L3.6pl. The data set is described as follows: Effect on polyamine level in human L3.6PL cells assessed as phenylalanine level per mg protein in supernatant at 2 uM measured after 72 hrs in presence of amine oxidase suppressor aminoguanidine by LCMS analysis (reference value: 14299 +/- 7194 pmol/mg). The format is functional.
A short description of data set [4]: Toxicity in mouse at 1 mg/kg, ip measured over 24 hrs. The format is organism-based. The settings on record: in vivo.
The subject of data set [5] is L3.6pl. As to the kind of experiment: Effect on polyamine level in human L3.6PL cells assessed as methionine level human L3.6PL cells assessed per mg protein in supernatant at 2 uM pretreated with aminoguanidine for 24 hrs followed by compound treatment after 72 hrs by LCMS analysis (reference value: 22834 +/- 1984 pmol/mg). The format is functional.
The subject of data set [6] is L3.6pl. As to the kind of experiment: Effect on polyamine level in human L3.6PL cells assessed as acetyl spermidine level per mg protein in supernatant at 2 uM measured after 72 hrs in presence of amine oxidase suppressor aminoguanidine by LCMS analysis (reference value: 1936 +/- 1365 pmol/mg). The format is functional.
Data set [7] relates to L3.6pl. The data set is described as follows: Effect on polyamine level in human L3.6PL cells assessed as putrescine level per mg protein in supernatant at 2 uM measured after 72 hrs in presence of amine oxidase suppressor aminoguanidine by LCMS analysis (reference value: 977 +/- 522 pmol/mg). The format is functional.
Data set [8] concerns L3.6pl. As to the kind of experiment: Effect on polyamine level in human L3.6PL cells assessed as acetyl spermine level per mg protein in supernatant at 5 uM measured after 72 hrs in presence of amine oxidase suppressor aminoguanidine by LCMS analysis (reference value: 77 +/- 43 pmol/mg). The format is functional.
Data set [9] relates to L3.6pl. As to the kind of experiment: Effect on polyamine level in human L3.6PL cells assessed as leucine level per mg protein in supernatant at 5 uM measured after 72 hrs in presence of amine oxidase suppressor aminoguanidine by LCMS analysis (reference value: 18009 +/- 9061 pmol/mg). The format is functional.
Data set [10] deals with Large neutral amino acids transporter small subunit 1 (Homo sapiens) (UniProt Q01650). As to the kind of experiment: Inhibition of LAT1-mediated amino acid transport in human L3.6PL cells assessed as reduction in intracellular leucine level measured after 72 hrs by LCMS analysis. The class given is cell-based. In short, it runs like this:
as §1

Data set [11] relates to CHO-K1. As to the kind of experiment: Cytotoxicity against CHOK1 cells assessed as effect on cell growth up to 6 uM measured after 48 hrs by MTS assay. The class given is cell-based, Cricetulus griseus. The settings on record: chinese hamster, cho-k1, 48 h.
In data set [12] the test system is L3.6pl. The data set is described as follows: Effect on polyamine level in human L3.6PL cells assessed as intracellular putrescine level at 7 uM measured after 72 hrs in presence of amine oxidase suppressor aminoguanidine by LCMS analysis relative to control. The class given is functional. To be noted: in the assay text read “by N-dansylation and HPLC analysis” for “by LCMS analysis”. In short, it runs like this: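 L3.6pl cells, 50,000 cells/mL in 10 mL per Petri dish with 1 mM aminoguanidine, plated overnight. Dosed with compound at 2, 5 or 7 μM from PBS stocks, then 72 h at 37°C. Intracellular polyamines measured by N-dansylation and HPLC, in duplicate, as nmol/mg protein against a parallel untreated control.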

The nature of data set [13]: Selectivity index, ratio of IC50 for cytotoxicity against CHOK1 cells assessed as reduction in cell viability after 48 hrs by MTS assay to IC50 for […] human L3.6PL cells assessed as reduction in cell viability after 48 hrs by MTS assay. A digest of the protocol: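 The ratio is of 48 h IC50 values from MTS growth assays. CHO K1/CHO-MG cells were plated at 1000 cells/well and L3.6pl at 500 cells/well, drug in PBS was added after overnight incubation, and absorbance was read at 490 nm. IC50 is 50% growth versus untreated control; runs were done twice in triplicate.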
For orientation: Formazan colour is commonly taken as a measure of viable cells.

In data set [14] the test system is CHO-K1. As to the kind of experiment: Potentiation of 0.5 uM N-(anthracenylmethyl) homospermidine-induced toxicity in CHOK1 cells assessed as increase in Ant-44-induced reduction in cell growth measured after 48 hrs in presence of amine oxidase suppressor aminoguanidine by MTS assay. The format is functional, cell-based. To be noted: Cricetulus griseus. In short, it runs like this: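 CHO K1 cells were pretreated 24 h with 1 mM aminoguanidine, then given fixed Ant-44 (0.5 μM) plus increasing compound (up to 5 μM) for 48 h at 37°C. MTS growth was read, with EC50 defined as the dose halving growth relative to Ant-44 alone. Runs were done twice in triplicate, with SD.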

The target in data set [15] is Large neutral amino acids transporter small subunit 1 (Homo sapiens) (UniProt Q01650). As to the kind of experiment: Induction of LAT1-mediated polyamine efflux in aminoguanidine pretreated human L3.6PL cells assessed as reduction in cell viability at 5 uM measured after 72 hrs in presence of spermidine by MTS assay. The format is cell-based. A digest of the protocol:
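L3.6pl cells pre-incubated 24 h with 250 μM aminoguanidine. Then given increasing compound plus putrescine, spermidine or spermine, each fixed at 1 or 5 μM, for 72 h at 37°C. Growth by MTS relative to untreated control.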

Data set [16] shares this target. As to the kind of experiment: Induction of LAT1-mediated polyamine efflux in human L3.6PL cells assessed as increase in [3H]leucine efflux at 60 uM measured after 30 mins at 37 degC in presence of LAT1 inhibitor JPH-203 by scintillation counting method. The class given is cell-based.
For data set [17] the target is unchanged. The data set is described as follows: Induction of LAT1-mediated polyamine efflux in aminoguanidine pretreated human L3.6PL cells assessed as reduction in cell viability up to 15 uM by MTS assay. The settings on record: TDE = time-dependent effect. The format is cell-based.
In data set [18] the test system is L3.6pl. As to the kind of experiment: Potentiation of 2 uM N-(anthracenylmethyl) homospermidine-induced toxicity in human L3.6PL cells assessed as increase in Ant-44-induced reduction in cell growth measured after 72 hrs in presence of amine oxidase suppressor aminoguanidine by MTS assay. The class given is functional, cell-based. In short, it runs like this: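 L3.6pl cells (500 cells/well) were pretreated 24 h with 250 μM aminoguanidine in PBS, then given Ant-44 (2 μM) with increasing compound for 72 h at 37°C. MTS growth was read, with EC50 relative to the Ant-44-only control.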

The next data set concerns CHO-MG. The data set is described as follows: Induction of polyamine efflux in aminoguanidine pretreated CHO-MG cells assessed as reduction in cell viability measured after 72 hrs in presence of spermine by MTS assay. The settings on record: chinese hamster. The class given is ADME, cell-based, Cricetulus griseus.
Data set [19] deals with L3.6pl. The data set is described as follows: Effect on polyamine level in human L3.6PL cells assessed as arginine level per mg protein in supernatant at 2 uM measured after 72 hrs in presence of amine oxidase suppressor aminoguanidine by LCMS analysis (reference value: 22121 +/- 10585 pmol/mg). The class given is functional.
Data set [20] deals with CHO-K1. As to the kind of experiment: Induction of polyamine efflux in aminoguanidine pretreated CHOK1 cells assessed as reduction in cell viability measured after 72 hrs in presence of spermidine by MTS assay. The class given is ADME, cell-based, Cricetulus griseus. The settings on record: chinese hamster, cho-k1, 72 h.

Chain of Large neutral amino acids transporter small subunit 1 (Homo sapiens) (Q01650 whole entry): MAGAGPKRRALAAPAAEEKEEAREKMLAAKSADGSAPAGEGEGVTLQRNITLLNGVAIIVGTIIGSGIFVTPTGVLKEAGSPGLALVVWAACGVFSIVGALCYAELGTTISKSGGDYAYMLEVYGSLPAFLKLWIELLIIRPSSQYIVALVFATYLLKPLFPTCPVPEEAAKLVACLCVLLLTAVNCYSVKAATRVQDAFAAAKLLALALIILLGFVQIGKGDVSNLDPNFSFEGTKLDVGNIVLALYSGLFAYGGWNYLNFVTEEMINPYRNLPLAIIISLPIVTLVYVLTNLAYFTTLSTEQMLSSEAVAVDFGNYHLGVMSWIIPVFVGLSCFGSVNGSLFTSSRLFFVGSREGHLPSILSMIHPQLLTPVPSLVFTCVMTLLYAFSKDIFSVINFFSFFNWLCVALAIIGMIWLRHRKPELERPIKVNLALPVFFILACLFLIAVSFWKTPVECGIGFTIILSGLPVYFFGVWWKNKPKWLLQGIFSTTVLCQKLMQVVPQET

`CC(C)CCN1CCN([C@@H](CNCc2ccccc2)CC2CCCCC2)C[C@@H]1CC(C)C`: the inhibition result in data set [1] and in [10] was “Dose-dependent effect” in each case. Also, the Activity is on record as 34033 pmol/mg in the data set on L3.6pl [2]; 11954 pmol/mg with L3.6pl [3]; “Non-Toxic” in data set [4]; 17686 pmol/mg in the data set on L3.6pl [5]; 1649 pmol/mg with L3.6pl [6]; 938 pmol/mg in the data set on L3.6pl [7]. Also, the Activity in the data set with L3.6pl [8] was 36 pmol/mg; with L3.6pl [9], 202092 pmol/mg; in the data set on CHO-K1 [11], “Non-Toxic”; with L3.6pl [12], 83%; in the data set with CHO-K1 [14], “Dose-dependent effect”; in data set [17], “Tde”. For the same molecule, the Activity result in the data set on CHO-MG is on record as “Active”; in the data set with L3.6pl [19] it was 18396 pmol/mg; with CHO-K1 [20] it was “Active”. Besides, in data set [13], the “Ratio IC50” value was 2. Moreover, the EC50 (usually the concentration that produces a half-maximal response) with CHO-K1 [14] (CHO-K1, 48 h) came out at 60 nM; with L3.6pl [18] it was 290 nM. For the same molecule, the outcome in data set [15] was Active. Also, the outcome in data set [16] was inactive.
